# Data from ChEMBL document CHEMBL1134384, “Development of new carboxylic acid-based MMP inhibitors derived from functionalized propargylglycines” (J Med Chem, 2001).
# Experiments:
# [1] = target: Collagenase 3 (Homo sapiens, UniProt P45452); experiment: Inhibitory activity against human matrix metalloprotease-13 in quenched fluorescence assay at pH 7.4
# [2] = target: T1, Interstitial collagenase (Homo sapiens, UniProt P03956); experiment: Inhibitory activity against human matrix metalloprotease-1 in quenched fluorescence assay at […]
# T1 sequence (P03956 whole entry): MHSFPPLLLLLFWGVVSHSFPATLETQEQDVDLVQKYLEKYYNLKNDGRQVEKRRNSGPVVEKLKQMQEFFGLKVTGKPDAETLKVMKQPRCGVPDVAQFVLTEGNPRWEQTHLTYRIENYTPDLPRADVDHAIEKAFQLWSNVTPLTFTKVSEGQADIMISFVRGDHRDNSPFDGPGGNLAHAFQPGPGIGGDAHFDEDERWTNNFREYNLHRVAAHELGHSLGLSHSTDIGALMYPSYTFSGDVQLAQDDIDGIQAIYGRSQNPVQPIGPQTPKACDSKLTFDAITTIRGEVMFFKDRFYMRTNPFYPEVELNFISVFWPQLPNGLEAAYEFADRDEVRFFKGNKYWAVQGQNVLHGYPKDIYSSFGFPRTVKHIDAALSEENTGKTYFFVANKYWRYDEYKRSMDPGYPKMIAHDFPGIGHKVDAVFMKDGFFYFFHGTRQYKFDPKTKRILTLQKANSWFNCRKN
# In short: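 Quenched fluorescence assay using truncated human recombinant enzymes expressed in E. coli, at final concentrations of 8 nM for MMP-1 and 16 nM for MMP-3. Substrate was Mca-Pro-Leu-Gly-Leu-Dpa-Ala-Arg-NH₂ at 4 μM, at 25 °C, in 50 mM Tris pH 7.5, 0.2 M NaCl, 5 mM CaCl₂, 0.02% Brij-35. Fluorescence (ex 328/em 393 nm) was read kinetically for 30 min. Eight inhibitor concentrations were tested and IC50 was fitted from Vi/V0.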
# [3] = target: 72 kDa type IV collagenase (Homo sapiens, UniProt P08253); experiment: Inhibitory activity against matrix metalloprotease-2 (MMP-2) in quenched fluorescence assay at […]
# 72 kDa type IV collagenase, sequence (P08253 whole entry): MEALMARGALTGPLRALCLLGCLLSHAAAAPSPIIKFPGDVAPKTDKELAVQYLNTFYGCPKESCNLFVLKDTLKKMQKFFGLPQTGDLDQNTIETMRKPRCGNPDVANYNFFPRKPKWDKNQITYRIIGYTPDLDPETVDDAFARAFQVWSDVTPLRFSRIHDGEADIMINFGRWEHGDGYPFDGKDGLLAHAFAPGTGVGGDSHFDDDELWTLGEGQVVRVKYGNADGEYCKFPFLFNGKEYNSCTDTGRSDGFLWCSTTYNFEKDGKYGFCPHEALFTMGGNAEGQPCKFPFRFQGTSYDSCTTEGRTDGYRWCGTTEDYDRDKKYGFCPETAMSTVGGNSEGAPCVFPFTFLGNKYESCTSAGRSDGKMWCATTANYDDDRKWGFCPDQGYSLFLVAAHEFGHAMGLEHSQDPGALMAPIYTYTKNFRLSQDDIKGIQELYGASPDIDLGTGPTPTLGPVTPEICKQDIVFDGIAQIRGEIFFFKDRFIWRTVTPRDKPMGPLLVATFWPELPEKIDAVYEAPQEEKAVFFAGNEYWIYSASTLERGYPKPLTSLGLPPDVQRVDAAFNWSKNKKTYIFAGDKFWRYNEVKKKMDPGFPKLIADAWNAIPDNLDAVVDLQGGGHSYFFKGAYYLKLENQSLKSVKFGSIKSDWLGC
# In short: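 Full-length human recombinant proMMP-2 from CHO cells was activated with 1 mM APMA for 45 min and used at 1 nM final. Cleavage of 4 μM Mca-Pro-Leu-Gly-Leu-Dpa-Ala-Arg-NH₂ was followed at 25 °C in Tris pH 7.5/NaCl/CaCl₂/Brij-35 buffer, with fluorescence read kinetically for 30 min. IC50 came from 8 inhibitor concentrations.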
# [4] = target: Stromelysin-1 (Homo sapiens, UniProt P08254); experiment: Inhibitory activity against human matrix metalloprotease-3 (MMP-3) ([…])
# Stromelysin-1, sequence (P08254 whole entry): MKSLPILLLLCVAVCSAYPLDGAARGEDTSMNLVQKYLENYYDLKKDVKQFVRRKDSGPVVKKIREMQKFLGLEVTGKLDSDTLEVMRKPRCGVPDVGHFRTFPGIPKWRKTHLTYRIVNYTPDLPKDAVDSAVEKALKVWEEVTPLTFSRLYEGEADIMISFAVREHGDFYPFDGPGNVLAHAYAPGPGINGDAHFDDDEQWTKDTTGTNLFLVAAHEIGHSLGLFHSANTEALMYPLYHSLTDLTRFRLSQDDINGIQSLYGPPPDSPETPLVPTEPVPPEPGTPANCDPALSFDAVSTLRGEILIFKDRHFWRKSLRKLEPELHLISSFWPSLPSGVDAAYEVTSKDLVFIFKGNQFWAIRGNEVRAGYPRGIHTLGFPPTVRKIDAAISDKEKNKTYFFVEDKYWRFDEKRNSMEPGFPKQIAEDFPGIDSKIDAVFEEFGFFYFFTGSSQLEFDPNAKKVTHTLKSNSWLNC
# [5] = Solubility was determined at a pH of […]; assay type: physicochemical; settings: pH 7
SMILES,IC50 [1],IC50 [2],IC50 [3],IC50 [4],solubility [5]
COc1ccc(-c2ccc(S(=O)(=O)NC(CC#CCc3ccccc3)C(=O)O)cc2)cc1 (stereo not given),22 nM,3340 nM,33 nM,777 nM,–
COc1ccc(-c2ccc(S(=O)(=O)NC(CC#CCN3CCOCC3)C(=O)O)cc2)cc1 (stereo not given),–,13700 nM,104 nM,10700 nM,–
COCC#CCC(NS(=O)(=O)c1ccc(NC(=O)c2ccc(OC)cc2)cc1)C(=O)O (stereo not given),–,> 10000 nM,8 nM,9000 nM,3200 µg/mL
O=C(O)C(CC#Cc1ccccc1)NS(=O)(=O)c1ccc(-c2ccc3c(c2)OCO3)cc1 (stereo not given),104 nM,10300 nM,29 nM,5440 nM,80 µg/mL
O=C(Nc1ccc(S(=O)(=O)NC(CC#CCOc2ccccc2)C(=O)O)cc1)c1ccc(Br)cc1 (stereo not given),–,> 10000 nM,9 nM,2850 nM,50 µg/mL
O=C(Nc1ccc(S(=O)(=O)NC(CC#Cc2ccccc2)C(=O)O)cc1)c1ccc(Cl)cc1 (stereo not given),127 nM,> 10000 nM,6 nM,3570 nM,–
O=C(O)C(CC#Cc1ccccc1)NS(=O)(=O)c1ccc(-c2ccc(Oc3ccccc3)cc2)cc1 (stereo not given),2150 nM,> 10000 nM,1470 nM,4560 nM,–
O=C(O)C(CC#CCN1CCOCC1)NS(=O)(=O)c1ccc(-c2ccccc2)cc1 (stereo not given),–,> 10000 nM,297 nM,> 10000 nM,–
COc1ccc(-c2ccc(S(=O)(=O)NC(CC#CCN3CCCC3)C(=O)O)cc2)cc1 (stereo not given),–,> 10000 nM,100 nM,> 10000 nM,–
O=C(Nc1ccc(S(=O)(=O)NC(CC#CCN2CCOCC2)C(=O)O)cc1)c1ccc(Br)cc1 (stereo not given),344 nM,> 10000 nM,12 nM,17400 nM,4400 µg/mL
CCOc1cccc(-c2ccc(S(=O)(=O)NC(CC#Cc3ccccc3)C(=O)O)cc2)c1 (stereo not given),> 1600 nM,> 10000 nM,2390 nM,–,–
O=C(O)C(CC#Cc1ccccc1)NS(=O)(=O)c1ccc(-c2ccc(-c3ccccc3)cc2)cc1 (stereo not given),59 nM,> 10000 nM,29 nM,> 10000 nM,–
COc1ccc(-c2ccc(S(=O)(=O)NC(CC#CCN3CCN(c4ccccc4)CC3)C(=O)O)cc2)cc1 (stereo not given),–,> 10000 nM,547 nM,> 10000 nM,–
COc1ccc(-c2ccc(S(=O)(=O)NC(CC#CCN3CCN(S(C)(=O)=O)CC3)C(=O)O)cc2)cc1 (stereo not given),–,> 10000 nM,1160 nM,> 10000 nM,–
Cc1ccc(C#Cc2ccc(S(=O)(=O)NC(CC#Cc3ccccc3)C(=O)O)cc2)cc1 (stereo not given),89 nM,> 10000 nM,19 nM,22100 nM,–
COCC#CCC(NS(=O)(=O)c1ccc(-c2ccc(Br)cc2)cc1)C(=O)O (stereo not given),147 nM,24800 nM,17 nM,3330 nM,12000 µg/mL
CSc1ccc(-c2ccc(S(=O)(=O)NC(CC#Cc3ccccc3)C(=O)O)cc2)cc1 (stereo not given),16 nM,631 nM,6 nM,3400 nM,–
CO[C@H](C#Cc1ccccc1)C(NS(=O)(=O)c1ccc(-c2ccc(SC)cc2)cc1)C(=O)O (stereo not given in full),33 nM,3400 nM,8 nM,5100 nM,120 µg/mL
COCC#CCC(NS(=O)(=O)c1ccc(NC(=O)N2CCOCC2)cc1)C(=O)O (stereo not given),> 10000 nM,> 10000 nM,2770 nM,> 10000 nM,–
COCC#CCC(NS(=O)(=O)c1ccc(NC(=O)N2CCCC2)cc1)C(=O)O (stereo not given),16900 nM,> 10000 nM,567 nM,> 10000 nM,–
COc1ccc(-c2ccc(S(=O)(=O)NC(CC#Cc3ccc(N4CCOCC4)cc3)C(=O)O)cc2)cc1 (stereo not given),–,> 10000 nM,158 nM,14600 nM,–
O=C(O)C(CC#CCN1CCCC1)NS(=O)(=O)c1ccc(-c2ccccc2)cc1 (stereo not given),3050 nM,> 10000 nM,380 nM,> 10000 nM,–
